Measured values taken from ChEMBL document CHEMBL2417419, “Synthesis and quantitative structure-activity relationship of imidazotetrazine prodrugs with activity independent of O6-methylguanine-DNA-methyltransferase, DNA mismatch repair, and p53” (J Med Chem, 2013).
Activity calls are given as the source filed them. The rule behind the calls is not given here.

Assays:
A2780 [1] = experiment: Ratio of IC50 for human A2780 cells to IC50 for human A2780 cells in presence of MGMT inactivator PaTrin2; type: functional
A2780 [2] = experiment: Chemosensitization of human A2780 cells after 5 days by MTT assay; type: functional, cell-based; settings: A2780, 120 h
A2780 [3] = experiment: Ratio of IC50 for MMR-deficient human A2780/CP70 cells to IC50 for human A2780 cells in presence of MGMT inactivator PaTrin2; type: functional
A2780/CP70 [4] = experiment: (§1) Chemosensitization of MMR-deficient human A2780/CP70 cells after 5 days by MTT assay; type: functional, cell-based
A2780/CP70 [5] = experiment: (§2) Chemoseinsitizatioin of MMR-deficieint humain A2780/CP70 cells after 5 days by MTT assay in preseince of MGMT iinactivator PaTriin2; type: functional, cell-based; settings: Homo sapiens
How it was run: (§3)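 Cells plated at 1×10^3 per well and left overnight at 37 °C in 5% CO2 to adhere. Medium was then replaced with fresh medium holding compound (0 controls to 250 µM; DMSO stock, final DMSO <0.1% v/v) plus 10 µM PaTrin2 to inactivate MGMT. Survival was read by MTT after 5 days at 37 °C.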

HCT-116 [6] = experiment: Chemosensitization of p53-deficient human HCT116 cells after 5 days by MTT assay; type: functional, cell-based; settings: HCT-116, 120 h
How it was run: (§4)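 Cells were seeded at 1×10^3 per well and incubated overnight (37 °C, 5% CO2) to attach, then given fresh medium with compound at 0 (control) to 250 µM. Compounds were dissolved in DMSO, final DMSO <0.1% v/v, with no PaTrin2. MTT survival was measured after 5 days at 37 °C. Isogenic HCT116 p53+/+ and p53−/− pair used.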

HCT-116 [7] = experiment: Chemosensitization of human HCT116 cells expressing p53 after 5 days by MTT assay; type: functional, cell-based; settings: HCT-116, 120 h; how it was run: as §4
HCT-116 [8] = experiment: Ratio of IC50 for human HCT116 cells expressing p53 to IC50 for p53-deficient human HCT116 cells; type: functional
SNB-19 [9] = experiment: Chemosensitization of MGMT-deficient human SNB19 cells after 5 days by MTT assay; type: functional, cell-based; settings: SNB-19, 120 h, in the assay text read “Cyquant assay” for “MTT assay”
A2780 [10] = experiment: Chemosensitization of human A2780 cells after 5 days by MTT assay in presence of MGMT inactivator PaTrin2; type: functional, cell-based; settings: A2780, 120 h; how it was run: as §3
SNB-19 [11] = experiment: Chemosensitization of human SNB19 cells expressing MGMT after 5 days by MTT assay; type: functional, cell-based; settings: SNB-19, 120 h, in the assay text read “Cyquant assay” for “MTT assay”
[12] = Half life of the compound at pH 7.4; type: physicochemical
[13] = as §1; type: functional, cell-based; settings: A2780/CP70, 120 h
A2058 [14] = experiment: Chemosensitization of human A2058 cells after 5 days by MTT assay; type: functional, cell-based; settings: A2058, 120 h, in the assay text read “Cyquant assay” for “MTT assay”
[15] = as §2; type: functional, cell-based; settings: Homo sapiens, A2780/CP70, 120 h; how it was run: as §3
A2058 [16] = experiment: Ratio of temozolomide IC50 to compound IC50 for human A2058 cells; type: functional

Compound	Ratio IC50 (A2780 [1])	IC50 (A2780 [2]) [µM]	Ratio IC50 (A2780 [3])	Activity (A2780/CP70 [4])	Activity (A2780/CP70 [5])	IC50 (HCT-116 [6]) [µM]	IC50 (HCT-116 [7]) [µM]	Ratio IC50 (HCT-116 [8])	IC50 (SNB-19 [9]) [µM]	IC50 (A2780 [10]) [µM]	IC50 (SNB-19 [11]) [µM]	half-life [12] [h]	IC50 [13] [µM]	IC50 (A2058 [14]) [µM]	IC50 [15] [µM]	Ratio IC50 (A2058 [16])
COc1ccc(N(CCn2nnc3c(C(N)=O)ncn3c2=O)CCn2nnc3c(C(N)=O)ncn3c2=O)c([N+](=O)[O-])c1	0.5	1	5	Active	Active	–	–	–	–	–	–	–	–	–	–	–
Cc1ccc(N(C)CCn2nnc3c(C(N)=O)ncn3c2=O)cc1[N+](=O)[O-]	1.1	22	2.8	Active	Active	–	–	–	–	–	–	–	–	–	–	–
CN(CCn1nnc2c(C(N)=O)ncn2c1=O)c1ccc([N+](=O)[O-])cc1	1.1	22	2.8	Active	Active	–	–	–	–	–	–	–	–	–	–	–
NC(=O)c1ncn2c(=O)n(CCCl)nnc12 [MITOZOLOMIDE]	–	–	–	–	–	17.9	60	3.4	–	–	–	–	–	–	–	–
Cn1nnc2c(C(N)=O)ncn2c1=O [TEMOZOLOMIDE]	>30	> 250	>27	–	–	–	–	–	37	8.5	> 250	1.24	> 250	35.5	231	–
NC(=O)c1ncn2c(=O)n(CCN(CCn3nnc4c(C(N)=O)ncn4c3=O)c3ccccc3)nnc12	0.5	1	5	Active	Active	4.8	5.5	1.1	–	–	–	–	–	–	–	–
CC(C)(C)OC(=O)N(CCn1nnc2c(C(N)=O)ncn2c1=O)c1ccc(Cl)cc1	1.1	22	2.8	Active	Active	–	–	–	–	–	–	–	–	–	–	–
NC(=O)c1ncn2c(=O)n(CCNc3ccc(Cl)cc3)nnc12	1.1	22	2.8	Active	Active	9.5	13.2	1.4	77	–	> 100	–	–	> 100	–	–
COc1ccc(N(CCn2nnc3c(C(N)=O)ncn3c2=O)CCn2nnc3c(C(N)=O)ncn3c2=O)cc1	0.5	1	5	Active	Active	9.9	7.6	0.8	6.6	–	7	–	–	2.5	–	10
NC(=O)c1ncn2c(=O)n(CCN(CCn3nnc4c(C(N)=O)ncn4c3=O)c3ccc(Cl)cc3)nnc12	0.5	1	5	Active	Active	–	–	–	–	–	–	–	–	–	–	–
CN(CCn1nnc2c(C(N)=O)ncn2c1=O)c1ccc(F)cc1	1.1	22	2.8	Active	Active	–	–	–	–	–	–	–	–	–	–	–
CN(CCn1nnc2c(C(N)=O)ncn2c1=O)c1ccccc1	1.1	22	2.8	Active	Active	–	–	–	–	–	–	–	–	–	–	–
Cc1ccc(N(CCn2nnc3c(C(N)=O)ncn3c2=O)CCn2nnc3c(C(N)=O)ncn3c2=O)cc1	0.5	1	5	Active	Active	4.4	6.2	1.4	–	–	–	–	–	–	–	–
CN(CCn1nnc2c(C(N)=O)ncn2c1=O)c1ccc(Cl)cc1	1.1	22	2.8	Active	Active	35.8	55	1.5	–	–	–	–	–	–	–	–
COc1ccc(N(C)CCn2nnc3c(C(N)=O)ncn3c2=O)c([N+](=O)[O-])c1	1.1	22	2.8	Active	Active	–	–	–	–	–	–	–	–	–	–	–
NC(=O)c1ncn2c(=O)n(CCN(CCn3nnc4c(C(N)=O)ncn4c3=O)c3ccc(F)cc3)nnc12	0.5	1	5	Active	Active	17	28	1.6	11	–	12	–	–	5.5	–	10
Cc1ccc(N(C)CCn2nnc3c(C(N)=O)ncn3c2=O)cc1	1.1	22	2.8	Active	Active	–	–	–	–	–	–	–	–	–	–	–
